According to ChEMBL document CHEMBL1828589, “Isoeugenol-based novel potent antioxidants: synthesis and reactivity” (Eur J Med Chem, 2011):

Key:
Type in all cases: functional
[1] = Antioxidant activity assessed as ferric to ferrous reduction at 20 ug/ml by FRAP assay
Method in brief: (§1)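 Oyaizu method, adjusted. Diluted compound in ethanol mixed with 0.2 mol/L phosphate buffer pH 6.6 and 1% K3Fe(CN)6, held 50 °C for 20 min. Then 10% trichloroacetic acid added and spun at 10,000g for 10 min. Upper layer mixed with water and 0.1% FeCl3, absorbance read at 700 nm. Mean ± SD of three replicate assays.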

[2] = Antioxidant activity assessed as inhibition of linoleic acid lipid peroxidation at 100 ug/ml measured after 6 hrs by ferric thiocynate method
Method in brief: (§2)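 Mitsuda ferric thiocyanate method. Linoleic acid/Tween 20 emulsion in 0.2 M phosphate pH 7.0, mixed with ethanolic compound and buffer. Incubated at 37 °C in the dark and sampled every 6 h. Aliquot taken into 75% ethanol, 30% ammonium thiocyanate and 0.02 M FeCl2 in 3.5% HCl; A500 read after 3 min. Inhibition % = (Ac−As)/Ac×100 against a no-compound control. Triplicates.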

[3] = Antioxidant activity assessed as ferric to ferrous reduction activity at 40 ug/ml by FRAP assay; method in brief: as §1
[4] = Antioxidant activity assessed as inhibition of linoleic acid lipid peroxidation at 100 ug/ml measured after 12 hrs by ferric thiocynate method; method in brief: as §2
[5] = Antioxidant activity assessed as ferric to ferrous reduction at 10 ug/ml by FRAP assay; method in brief: as §1
[6] = Antioxidant activity assessed as inhibition of linoleic acid lipid peroxidation at 100 ug/ml measured after 18 hrs by ferric thiocynate method; method in brief: as §2
[7] = Antioxidant activity assessed as inhibition of linoleic acid lipid peroxidation at 100 ug/ml measured after 30 hrs by ferric thiocynate method; method in brief: as §2
[8] = Antioxidant activity assessed as residual ABTS+ radical scavenging activity after 30 mins by spectrophotometric analysis
Method in brief: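 ABTS radical cation formed from 2 mM ABTS and 2.45 mM potassium persulfate in water, kept dark at room temperature for 12 h. Ethanolic compound at 10–30 µg/mL added to the radical solution. Remaining radical read at 734 nm and converted to concentration by a calibration curve (0.033–0.33 mM). IC50 (µM) by regression; three repeats.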

[9] = system: Radical scavenging activity; test: Antioxidant activity assessed as residual DPPH radical scavenging activity after 30 mins by spectrophotometric analysis
Method in brief: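 Compound in ethanol at 10–40 µg/mL (3 mL) mixed with 1 mL of 0.1 mM ethanolic DPPH. Shaken, then left 30 min at room temperature, read at 517 nm. IC50 (µM) is the concentration giving a 50% fall in absorbance, from regression; three repeats.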

[10] = Antioxidant activity assessed as superoxide radical scavenging activity after 40 mins by Zhishen's method
Method in brief: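 Riboflavin (3×10⁻⁵ M), methionine (1×10⁻² M) and NBT (1×10⁻⁴ M) in 0.05 M phosphate pH 7.8. Illuminated 25 °C for 40 min to form formazan; absorbance at 560 nm, with an unilluminated mixture as control. Compounds tested at 10–40 µg/mL. IC50 (µM) by regression; three repeats.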

[11] = Antioxidant activity assessed as inhibition of linoleic acid lipid peroxidation at 100 ug/ml measured after 36 hrs by ferric thiocynate method; method in brief: as §2
[12] = Antioxidant activity assessed as ferric to ferrous reduction at 30 ug/ml by FRAP assay; method in brief: as §1
[13] = Antioxidant activity assessed as inhibition of linoleic acid lipid peroxidation at 100 ug/ml measured after 24 hrs by ferric thiocynate method; method in brief: as §2

SMILES	IC50 [8]	IC50 [9]	IC50 [10]	Activity [1]	inhibition [2]	Activity [3]	inhibition [4]	Activity [5]	inhibition [6]	inhibition [7]	inhibition [11]	Activity [12]	inhibition [13]
CCC(c1ccc(O)c(OC)c1)c1cccc(O)c1O (configuration not stated)	8.43 µM	5.8 µM	6.17 µM	0.54	34%	0.73	74%	0.49	90%	97%	96%	0.58	94%
CCC(c1ccc(O)c(OC)c1)c1ccc(O)cc1O (configuration not stated)	10.1 µM	6.71 µM	15.3 µM	0.32	36%	0.47	75%	0.27	85%	97%	94%	0.36	94%
Cc1cc(C(C)(C)C)c(O)c(C(C)(C)C)c1 [BUTYLATED HYDROXYTOLUENE]	10.2 µM	11.5 µM	28.4 µM	0.39	47%	0.6	81%	0.27	92%	98%	98%	0.5	97%
C/C=C\c1ccc(O)c(OC)c1 [ISOEUGENOL]	8.84 µM	40.7 µM	42.3 µM	0.37	28%	0.43	42%	0.32	90%	91%	82%	0.41	96%
CCC(c1ccc(O)c(OC)c1)c1ccccc1O (configuration not stated)	8.53 µM	7.83 µM	10.5 µM	0.27	32%	0.34	75%	0.26	90%	97%	96%	0.3	94%
CCC(c1ccc(O)c(O)c1)c1ccc(O)c(OC)c1 (configuration not stated)	8.28 µM	5.8 µM	6.61 µM	0.55	37%	0.64	78%	0.43	90%	98%	97%	0.58	96%

Compounds with a lower IC50 [8], results first:

IC50 [8]	IC50 [9]	IC50 [10]	SMILES	Activity [1]	inhibition [2]	Activity [3]	inhibition [4]	Activity [5]	inhibition [6]	inhibition [7]	inhibition [11]	Activity [12]	inhibition [13]
8 µM	5.84 µM	61.3 µM	Cc1c(C)c2c(c(C)c1O)CCC(C)(C(=O)O)O2 (configuration not stated) [TROLOX]	0.38	35%	0.72	70%	0.23	87%	92%	86%	0.56	89%
7.19 µM	6.19 µM	13.7 µM	CCOc1cccc(C(CC)c2ccc(O)c(OC)c2)c1O (configuration not stated)	0.22	37%	0.28	77%	0.21	89%	97%	96%	0.25	96%
7 µM	6.3 µM	10.1 µM	CCC(c1ccc(O)c(OC)c1)c1cccc(C(C)C)c1O (configuration not stated)	0.2	38%	0.24	78%	0.22	88%	97%	96%	0.2	95%
